From ChEMBL document CHEMBL1153124, “5-Lipoxygenase-activating protein inhibitors. Part 2: 3-{5-((S)-1-Acetyl-2,3-dihydro-1H-indol-2-ylmethoxy)-3-tert-butylsulfanyl-1-[4-(5-methoxy-pyrimidin-2-yl)-benzyl]-1H-indol-2-yl}-2,2-dimethyl-propionic acid (AM679)--a potent FLAP inhibitor” (Bioorg Med Chem Lett, 2010)

Test system: not listed separately
Experiment: AUC in rat at 10 mg/kg, po
Assay type: ADME, organism-based
Set-up: dose 10 mg/kg, route oral
Details: plasma
Outline: (§1)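 Rat, oral dosing at 10 mg/kg given as the sodium carboxylate salt. Read-outs: F, clearance, Cmax, AUC and half-life.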
For CC(=O)N1CCC[C@H]1COc1ccc2c(c1)c(SC(C)(C)C)c(CC(C)(C)C(=O)O)n2Cc1ccc(Cl)cc1, the AUC was 1200 ng·h/mL.

Test system: not listed separately
Experiment: Cmax in rat at 10 mg/kg, po
Assay type: ADME, organism-based
Set-up: dose 10 mg/kg, route oral
Details: in vivo
Outline: as §1
CC(=O)N1c2ccccc2C[C@H]1COc1ccc2c(c1)c(C(=O)C(C)(C)C)c(CC(C)(C)C(=O)[O-])n2Cc1ccc(Cl)cc1.[Na+] showed a Cmax of 270 nM. For CC(=O)N1c2ccccc2C[C@H]1COc1ccc2c(c1)c(SC(C)(C)C)c(CC(C)(C)C(=O)O)n2Cc1ccc(Cl)cc1, the Cmax was 270 nM.

Target: T1, Arachidonate 5-lipoxygenase-activating protein (Homo sapiens, UniProt P20292)
T1 sequence (P20292 whole entry): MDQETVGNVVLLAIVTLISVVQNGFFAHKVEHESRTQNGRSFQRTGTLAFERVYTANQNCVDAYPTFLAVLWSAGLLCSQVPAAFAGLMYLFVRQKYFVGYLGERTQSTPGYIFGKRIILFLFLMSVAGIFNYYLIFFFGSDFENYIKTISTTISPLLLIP
Experiment: Binding affinity to FLAP in human PMN derived membrane
Assay type: cell membranes
Details: not given
Outline: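 FLAP binding measured in membranes derived from human polymorphonuclear leukocytes (PMN). IC50 values are the average of n ≥ 3.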
Molecule CC(C)(C)Sc1c(CC(C)(C)C(=O)O)n(Cc2ccc(Cl)cc2)c2ccc(OC[C@@H]3CCCN3C(=O)c3ccccc3)cc12 has an IC50 of 1340 nM. CC(=O)N1CCC[C@H]1COc1ccc2c(c1)c(SC(C)(C)C)c(CC(C)(C)C(=O)O)n2Cc1ccc(Cl)cc1 showed an IC50 of 6 nM. For CC(=O)N[C@H](COc1ccc2c(c1)c(SC(C)(C)C)c(CC(C)(C)C(=O)O)n2Cc1ccc(Cl)cc1)c1ccccc1, the IC50 was 581 nM. CC(C)(C)OC(=O)N1c2ccccc2C[C@@H]1COc1ccc2c(c1)c(SC(C)(C)C)c(CC(C)(C)C(=O)O)n2Cc1ccc(Cl)cc1 gave an IC50 of over 10000 nM. Molecule CC(=O)N1c2ccccc2C[C@H]1COc1ccc2c(c1)c([S+]([O-])C(C)(C)C)c(CC(C)(C)C(=O)O)n2Cc1ccc(Cl)cc1 (some centres undefined) has an IC50 of 74 nM. In the case of CC(C)(C)Sc1c(CC(C)(C)C(=O)O)n(Cc2ccc(Cl)cc2)c2ccc(OC[C@@H]3CCCN3S(C)(=O)=O)cc12, the IC50 is reported as 441 nM. Molecule CC(=O)N1c2ccccc2C[C@H]1COc1ccc2c(c1)c(C(=O)C(C)C)c(CC(C)(C)C(=O)O)n2Cc1ccc(Cl)cc1 has an IC50 of 20.6 nM. Molecule CC(=O)N1c2ccccc2C[C@H]1COc1ccc2c(c1)cc(CC(C)(C)C(=O)O)n2Cc1ccc(Cl)cc1 has an IC50 of 218 nM. COc1ccc(-c2ccc(Cn3c(CC(C)(C)C(=O)O)c(SC(C)(C)C)c4cc(OC[C@@H]5Cc6ccccc6N5C(C)=O)ccc43)cc2)nc1 gave an IC50 of 3.8 nM. For CC(C)(C)Sc1c(CC(C)(C)C(=O)O)n(Cc2ccc(Cl)cc2)c2ccc(OCC(O)c3ccc(F)cc3)cc12 (centres undefined), the IC50 was 19 nM. COc1ccc(-c2ccc(Cn3c(CC(C)(C)C(=O)O)c(SC(C)(C)C)c4cc(OC[C@@H]5Cc6ccccc6N5C(C)=O)ccc43)cc2)nn1 showed an IC50 of 3.2 nM. In the case of CC(C)(C)OC(=O)N1c2ccccc2C[C@H]1COc1ccc2c(c1)c(SC(C)(C)C)c(CC(C)(C)C(=O)O)n2Cc1ccc(Cl)cc1, the IC50 is reported as 1100 nM. Work on COc1ccc(-c2ccc(Cn3c(CC(C)(C)C(=O)O)c(SC(C)(C)C)c4cc(OC[C@@H]5Cc6ccccc6N5C(C)=O)ccc43)cc2)cn1 yielded an IC50 of 9.3 nM. Molecule CCC(=O)N1CCC[C@H]1COc1ccc2c(c1)c(SC(C)(C)C)c(CC(C)(C)C(=O)O)n2Cc1ccc(Cl)cc1 has an IC50 of 4 nM. Work on CC(C)(C)Sc1c(CC(C)(C)C(=O)O)n(Cc2ccc(Cl)cc2)c2ccc(OCC(=O)c3ccc(F)cc3)cc12 yielded an IC50 of 13 nM. Molecule CC(=O)N1c2ccccc2C[C@H]1COc1ccc2c(c1)c(SC(C)(C)C)c(CC(C)(C)C(=O)O)n2Cc1ccc(Cl)cc1 has an IC50 of 1.4 nM.

Test system: not listed separately
Experiment: Inhibition of LTB4 production in calcium ionophore A23187 treated human leukocytes
Assay type: functional, cell-based
Details: Leukocyte
Outline: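 Human leukocytes challenged with calcium ionophore; LTB4 produced by the cells was measured. IC50 is the average of n ≥ 3.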
Work on CC(C)(C)Sc1c(CC(C)(C)C(=O)O)n(Cc2ccc(Cl)cc2)c2ccc(OC[C@@H]3CCCN3C(=O)c3ccccc3)cc12 yielded an IC50 of 110 nM. CC(=O)N1CCC[C@H]1COc1ccc2c(c1)c(SC(C)(C)C)c(CC(C)(C)C(=O)O)n2Cc1ccc(Cl)cc1 gave an IC50 of 16 nM. CC(=O)N[C@H](COc1ccc2c(c1)c(SC(C)(C)C)c(CC(C)(C)C(=O)O)n2Cc1ccc(Cl)cc1)c1ccccc1 showed an IC50 of 72 nM. Work on CC(C)(C)OC(=O)N1c2ccccc2C[C@@H]1COc1ccc2c(c1)c(SC(C)(C)C)c(CC(C)(C)C(=O)O)n2Cc1ccc(Cl)cc1 yielded an IC50 of 102 nM. Work on CC(=O)N1c2ccccc2C[C@H]1COc1ccc2c(c1)c([S+]([O-])C(C)(C)C)c(CC(C)(C)C(=O)O)n2Cc1ccc(Cl)cc1 (some centres undefined) yielded an IC50 of 335 nM. For CC(C)(C)Sc1c(CC(C)(C)C(=O)O)n(Cc2ccc(Cl)cc2)c2ccc(OC[C@@H]3CCCN3S(C)(=O)=O)cc12, the IC50 was 30 nM. Molecule CC(=O)N1c2ccccc2C[C@H]1COc1ccc2c(c1)c(C(=O)C(C)C)c(CC(C)(C)C(=O)O)n2Cc1ccc(Cl)cc1 has an IC50 of 20.6 nM. In the case of CC(=O)N1c2ccccc2C[C@H]1COc1ccc2c(c1)cc(CC(C)(C)C(=O)O)n2Cc1ccc(Cl)cc1, the IC50 is reported as 12.9 nM. Molecule COc1ccc(-c2ccc(Cn3c(CC(C)(C)C(=O)O)c(SC(C)(C)C)c4cc(OC[C@@H]5Cc6ccccc6N5C(C)=O)ccc43)cc2)nc1 has an IC50 of 0.5 nM. With CC(C)(C)Sc1c(CC(C)(C)C(=O)O)n(Cc2ccc(Cl)cc2)c2ccc(OCC(O)c3ccc(F)cc3)cc12 (centres undefined) the IC50 was 7 nM. Work on COc1ccc(-c2ccc(Cn3c(CC(C)(C)C(=O)O)c(SC(C)(C)C)c4cc(OC[C@@H]5Cc6ccccc6N5C(C)=O)ccc43)cc2)nn1 yielded an IC50 of 12.6 nM. With CC(C)(C)OC(=O)N1c2ccccc2C[C@H]1COc1ccc2c(c1)c(SC(C)(C)C)c(CC(C)(C)C(=O)O)n2Cc1ccc(Cl)cc1 the IC50 was 106 nM. COc1ccc(-c2ccc(Cn3c(CC(C)(C)C(=O)O)c(SC(C)(C)C)c4cc(OC[C@@H]5Cc6ccccc6N5C(C)=O)ccc43)cc2)cn1 showed an IC50 of 1.8 nM. In the case of CCC(=O)N1CCC[C@H]1COc1ccc2c(c1)c(SC(C)(C)C)c(CC(C)(C)C(=O)O)n2Cc1ccc(Cl)cc1, the IC50 is reported as 1.5 nM. CC(C)(C)Sc1c(CC(C)(C)C(=O)O)n(Cc2ccc(Cl)cc2)c2ccc(OCC(=O)c3ccc(F)cc3)cc12 gave an IC50 of 769 nM. CC(=O)N1c2ccccc2C[C@H]1COc1ccc2c(c1)c(SC(C)(C)C)c(CC(C)(C)C(=O)O)n2Cc1ccc(Cl)cc1 gave an IC50 of 0.5 nM.

Test system: Blood
Experiment: Inhibition of LTB4 production in calcium ionophore treated A23187 human whole blood after 15 mins
Assay type: functional, tissue-based
Details: 0.25 h
Molecule CC(C)(C)Sc1c(CC(C)(C)C(=O)O)n(Cc2ccc(Cl)cc2)c2ccc(OC[C@@H]3CCCN3C(=O)c3ccccc3)cc12 has an IC50 of 22300 nM. CC(=O)N1CCC[C@H]1COc1ccc2c(c1)c(SC(C)(C)C)c(CC(C)(C)C(=O)O)n2Cc1ccc(Cl)cc1 showed an IC50 of 403 nM. For CC(=O)N[C@H](COc1ccc2c(c1)c(SC(C)(C)C)c(CC(C)(C)C(=O)O)n2Cc1ccc(Cl)cc1)c1ccccc1, the IC50 was 23100 nM. CC(C)(C)OC(=O)N1c2ccccc2C[C@@H]1COc1ccc2c(c1)c(SC(C)(C)C)c(CC(C)(C)C(=O)O)n2Cc1ccc(Cl)cc1 gave an IC50 of 12300 nM. Work on CC(=O)N1c2ccccc2C[C@H]1COc1ccc2c(c1)c([S+]([O-])C(C)(C)C)c(CC(C)(C)C(=O)O)n2Cc1ccc(Cl)cc1 (some centres undefined) yielded an IC50 of 23200 nM. Molecule CC(C)(C)Sc1c(CC(C)(C)C(=O)O)n(Cc2ccc(Cl)cc2)c2ccc(OC[C@@H]3CCCN3S(C)(=O)=O)cc12 has an IC50 of 4300 nM. CC(=O)N1c2ccccc2C[C@H]1COc1ccc2c(c1)c(C(=O)C(C)C)c(CC(C)(C)C(=O)O)n2Cc1ccc(Cl)cc1 gave an IC50 of 4900 nM. CC(=O)N1c2ccccc2C[C@H]1COc1ccc2c(c1)cc(CC(C)(C)C(=O)O)n2Cc1ccc(Cl)cc1 showed an IC50 of 31500 nM. Work on COc1ccc(-c2ccc(Cn3c(CC(C)(C)C(=O)O)c(SC(C)(C)C)c4cc(OC[C@@H]5Cc6ccccc6N5C(C)=O)ccc43)cc2)nc1 yielded an IC50 of 373 nM. In the case of CC(C)(C)Sc1c(CC(C)(C)C(=O)O)n(Cc2ccc(Cl)cc2)c2ccc(OCC(O)c3ccc(F)cc3)cc12 (centres undefined), the IC50 is reported as 469 nM. Work on COc1ccc(-c2ccc(Cn3c(CC(C)(C)C(=O)O)c(SC(C)(C)C)c4cc(OC[C@@H]5Cc6ccccc6N5C(C)=O)ccc43)cc2)nn1 yielded an IC50 of 1110 nM. For COc1ccc(-c2ccc(Cn3c(CC(C)(C)C(=O)O)c(SC(C)(C)C)c4cc(OC[C@@H]5Cc6ccccc6N5C(C)=O)ccc43)cc2)cn1, the IC50 was 276 nM. For CCC(=O)N1CCC[C@H]1COc1ccc2c(c1)c(SC(C)(C)C)c(CC(C)(C)C(=O)O)n2Cc1ccc(Cl)cc1, the IC50 was 307 nM. In the case of CC(C)(C)Sc1c(CC(C)(C)C(=O)O)n(Cc2ccc(Cl)cc2)c2ccc(OCC(=O)c3ccc(F)cc3)cc12, the IC50 is reported as 11800 nM. Work on CC(=O)N1c2ccccc2C[C@H]1COc1ccc2c(c1)c(SC(C)(C)C)c(CC(C)(C)C(=O)O)n2Cc1ccc(Cl)cc1 yielded an IC50 of 169 nM.

Target: CYP3A4 (Homo sapiens, UniProt P08684)
Sequence (P08684 whole entry): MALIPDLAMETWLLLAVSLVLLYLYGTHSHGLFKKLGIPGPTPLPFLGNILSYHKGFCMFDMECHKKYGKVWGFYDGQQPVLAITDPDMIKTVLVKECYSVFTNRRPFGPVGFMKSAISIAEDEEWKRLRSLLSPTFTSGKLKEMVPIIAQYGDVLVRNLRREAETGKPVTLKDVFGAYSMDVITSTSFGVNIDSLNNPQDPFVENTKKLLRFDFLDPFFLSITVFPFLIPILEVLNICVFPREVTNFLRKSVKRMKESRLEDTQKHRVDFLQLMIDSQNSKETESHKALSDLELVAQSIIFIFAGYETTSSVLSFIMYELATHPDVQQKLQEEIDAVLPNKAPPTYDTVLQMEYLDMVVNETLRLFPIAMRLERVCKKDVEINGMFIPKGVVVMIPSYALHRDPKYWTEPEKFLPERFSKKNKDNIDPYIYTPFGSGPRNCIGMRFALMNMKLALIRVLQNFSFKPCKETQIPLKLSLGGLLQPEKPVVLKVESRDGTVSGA
Experiment: Inhibition of CYP3A4 at 10 uM
Assay type: ADME
Details: not given
Molecule CC(=O)N1CCC[C@H]1COc1ccc2c(c1)c(SC(C)(C)C)c(CC(C)(C)C(=O)O)n2Cc1ccc(Cl)cc1 has an inhibition at 10 µM of 64%. CC(=O)N1c2ccccc2C[C@H]1COc1ccc2c(c1)c(SC(C)(C)C)c(CC(C)(C)C(=O)O)n2Cc1ccc(Cl)cc1 showed an inhibition at 10 µM of 80%.

Test system: not listed separately
Experiment: Clearance in rat at 10 mg/kg, po
Assay type: ADME, organism-based
Set-up: dose 10 mg/kg, route oral
Details: in vivo
Outline: as §1
With CC(=O)N1CCC[C@H]1COc1ccc2c(c1)c(SC(C)(C)C)c(CC(C)(C)C(=O)O)n2Cc1ccc(Cl)cc1 the CL/F was 20 mL/min/kg. With CC(=O)N1c2ccccc2C[C@H]1COc1ccc2c(c1)c(SC(C)(C)C)c(CC(C)(C)C(=O)O)n2Cc1ccc(Cl)cc1 the CL/F was 25 mL/min/kg.

Target: CYP2C9 (Homo sapiens, UniProt P11712)
Sequence (P11712 whole entry): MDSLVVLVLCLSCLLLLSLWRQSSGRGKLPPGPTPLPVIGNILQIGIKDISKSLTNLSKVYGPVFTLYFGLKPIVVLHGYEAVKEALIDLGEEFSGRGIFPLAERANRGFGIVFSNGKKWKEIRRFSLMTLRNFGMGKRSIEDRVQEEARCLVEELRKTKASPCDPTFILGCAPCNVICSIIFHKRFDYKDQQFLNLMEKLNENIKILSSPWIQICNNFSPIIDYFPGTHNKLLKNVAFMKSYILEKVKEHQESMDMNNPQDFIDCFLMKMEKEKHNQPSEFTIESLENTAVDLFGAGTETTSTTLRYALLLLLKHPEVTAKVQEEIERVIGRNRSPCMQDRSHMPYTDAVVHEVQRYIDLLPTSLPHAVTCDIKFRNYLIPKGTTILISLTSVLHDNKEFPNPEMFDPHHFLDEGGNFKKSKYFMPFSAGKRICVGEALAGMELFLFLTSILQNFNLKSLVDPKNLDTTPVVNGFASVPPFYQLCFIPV
Experiment: Inhibition of CYP2C9 at 10 uM
Assay type: ADME
Details: not given
In the case of CC(=O)N1CCC[C@H]1COc1ccc2c(c1)c(SC(C)(C)C)c(CC(C)(C)C(=O)O)n2Cc1ccc(Cl)cc1, the inhibition at 10 µM is reported as 93%. Molecule CC(=O)N1c2ccccc2C[C@H]1COc1ccc2c(c1)c(SC(C)(C)C)c(CC(C)(C)C(=O)O)n2Cc1ccc(Cl)cc1 has an inhibition at 10 µM of 96%.

Test system: not listed separately
Experiment: Bioavailability in rat at 10 mg/kg
Assay type: ADME, organism-based
Details: in vivo
Outline: as §1
In the case of CC(=O)N1CCC[C@H]1COc1ccc2c(c1)c(SC(C)(C)C)c(CC(C)(C)C(=O)O)n2Cc1ccc(Cl)cc1, the bioavailability is reported as 10%. CC(=O)N1c2ccccc2C[C@H]1COc1ccc2c(c1)c(C(=O)C(C)(C)C)c(CC(C)(C)C(=O)[O-])n2Cc1ccc(Cl)cc1.[Na+] gave a bioavailability of 7%. CC(=O)N1c2ccccc2C[C@H]1COc1ccc2c(c1)c(SC(C)(C)C)c(CC(C)(C)C(=O)O)n2Cc1ccc(Cl)cc1 showed a bioavailability of 11%.
